The source made the active and inactive calls. The calls are words filed in the database; no cut-off is given here.
What was measured:
Mus musculus [1] = experiment: Anticonvulsant activity in mouse CF1 albino assessed as inhibition of minimal electric shock-induced seizure at 30 mg/kg, ip after 0.25 hrs; assay type: functional, organism-based; parameters: dose 30 mg/kg
Outline: (§1)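 6 Hz psychomotor seizure model in male CF-1 albino mice dosed i.p. Four mice per time point (0.25, 0.5, 1, 2, 4 h) received corneal-electrode current of 32 mA for 3 s. Untreated mice show a minimal clonic phase followed by stereotyped automatistic behaviour. Results given as number protected out of 4.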

Mus musculus [2] = experiment: Anticonvulsant activity in mouse CF1 albino assessed as inhibition of minimal electric shock-induced seizure at 30 mg/kg, ip after 0.5 hrs; assay type: functional, organism-based; parameters: dose 30 mg/kg; outline: as §1
Mus musculus [3] = experiment: Anticonvulsant activity in mouse CF1 albino assessed as inhibition of minimal electric shock-induced seizure at 30 mg/kg, ip after 1 hr; assay type: functional, organism-based; parameters: dose 30 mg/kg; outline: as §1
Mus musculus [4] = experiment: Anticonvulsant activity in mouse CF1 albino assessed as inhibition of minimal electric shock-induced seizure at 30 mg/kg, ip after 2 hrs; assay type: functional, organism-based; parameters: dose 30 mg/kg; outline: as §1
Mus musculus [5] = experiment: Anticonvulsant activity in mouse CF1 albino assessed as inhibition of minimal electric shock-induced seizure at 30 mg/kg, ip after 4 hrs; assay type: functional, organism-based; parameters: dose 30 mg/kg; outline: as §1
Mus musculus [6] = experiment: Anticonvulsant activity in mouse CF1 albino assessed as inhibition of minimal electric shock-induced seizure at 100 mg/kg, ip after 1 hr; assay type: functional, organism-based; parameters: dose 100 mg/kg; outline: as §1
Mus musculus [7] = experiment: Anticonvulsant activity in mouse CF1 albino assessed as inhibition of subcutaneous metrazole-induced seizure at 300 mg/kg, ip after 0.5 hrs; assay type: functional, organism-based; parameters: dose 300 mg/kg
Mus musculus [8] = experiment: Anticonvulsant activity in mouse CF1 albino assessed as inhibition of maximal electric shock-induced seizure at 300 mg/kg, ip after 4 hrs; assay type: functional, organism-based; parameters: dose 300 mg/kg
Outline: (§2)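 Male CF-1 albino mice (18–25 g); compound suspended in 0.5% methyl cellulose/water or PEG 200, given i.p. at 30, 100 and 300 mg/kg (0.01 mL/g). Tested 0.5 or 4 h after dosing. Protection = abolition of hind limb tonic extensor component of MES seizure.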

Mus musculus [9] = experiment: Anticonvulsant activity in mouse CF1 albino assessed as inhibition of maximal electric shock-induced seizure at 300 mg/kg, ip after 0.5 hrs; assay type: functional, organism-based; parameters: dose 300 mg/kg; outline: as §2
Mus musculus [10] = experiment: Anticonvulsant activity in mouse CF1 albino assessed as inhibition of subcutaneous metrazole-induced seizure at 300 mg/kg, ip after 4 hrs; assay type: functional, organism-based; parameters: dose 300 mg/kg
Mus musculus [11] = experiment: Neurotoxicity against ip dosed mouse CF1 albino assessed as minimal motor impairment after 0.5 hrs by rotord test; assay type: toxicity, organism-based; settings: in vivo
Outline: (§3)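 Rotorod minimal motor impairment in male CF-1 albino mice (18–25 g) after i.p. dosing at 30, 100 or 300 mg/kg in 0.5% methyl cellulose/water or PEG 200. Mice placed on a rod rotating at 6 rpm at 0.5 or 4 h. Value is minimum dose causing impairment in at least one mouse.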

Mus musculus [12] = experiment: Neurotoxicity against mouse CF1 albino assessed as minimal motor impairment at 300 mg/kg, ip after 4 hrs by rotord test; assay type: toxicity, organism-based; parameters: dose 300 mg/kg, route intraperitoneal; settings: in vivo; outline: as §3
Mus musculus [13] = experiment: Anticonvulsant activity in mouse CF1 albino assessed as inhibition of minimal electric shock-induced seizure at 50 mg/kg, ip after 0.5 hrs; assay type: functional, organism-based; parameters: dose 50 mg/kg; outline: as §1
Mus musculus [14] = experiment: Anticonvulsant activity in mouse CF1 albino assessed as inhibition of minimal electric shock-induced seizure at 50 mg/kg, ip after 1 hr; assay type: functional, organism-based; parameters: dose 50 mg/kg; outline: as §1
Mus musculus [15] = experiment: Anticonvulsant activity in mouse CF1 albino assessed as inhibition of minimal electric shock-induced seizure at 50 mg/kg, ip after 2 hrs; assay type: functional, organism-based; parameters: dose 50 mg/kg; outline: as §1
Mus musculus [16] = experiment: Anticonvulsant activity in mouse CF1 albino assessed as inhibition of minimal electric shock-induced seizure at 50 mg/kg, ip after 4 hrs; assay type: functional, organism-based; parameters: dose 50 mg/kg; outline: as §1
Mus musculus [17] = experiment: Anticonvulsant activity in mouse CF1 albino assessed as inhibition of minimal electric shock-induced seizure at 50 mg/kg, ip after 0.25 hrs; assay type: functional, organism-based; parameters: dose 50 mg/kg; outline: as §1
Mus musculus [18] = experiment: Anticonvulsant activity in mouse CF1 albino assessed as inhibition of minimal electric shock-induced seizure at 100 mg/kg, ip after 0.25 hrs; assay type: functional, organism-based; parameters: dose 100 mg/kg; outline: as §1
Mus musculus [19] = experiment: Anticonvulsant activity in ip dosed mouse CF1 albino assessed as inhibition of maximal electric shock-induced seizure after 4 hrs; assay type: functional; outline: as §2
Mus musculus [20] = experiment: Neurotoxicity against ip dosed mouse CF1 albino assessed as minimal motor impairment after 4 hrs by rotord test; assay type: toxicity, organism-based; settings: in vivo; outline: as §3
Mus musculus [21] = experiment: Anticonvulsant activity in mouse CF1 albino assessed as inhibition of minimal electric shock-induced seizure at 100 mg/kg, ip after 2 hrs; assay type: functional, organism-based; parameters: dose 100 mg/kg; outline: as §1
Mus musculus [22] = experiment: Anticonvulsant activity in mouse CF1 albino assessed as inhibition of minimal electric shock-induced seizure at 100 mg/kg, ip after 4 hrs; assay type: functional, organism-based; parameters: dose 100 mg/kg; outline: as §1
Mus musculus [23] = experiment: Neurotoxicity against mouse CF1 albino assessed as minimal motor impairment at 300 mg/kg, ip after 0.5 hrs by rotord test; assay type: toxicity, organism-based; parameters: dose 300 mg/kg, route intraperitoneal; settings: in vivo; outline: as §3
Mus musculus [24] = experiment: Anticonvulsant activity in ip dosed mouse CF1 albino assessed as inhibition of subcutaneous metrazole-induced seizure after 4 hrs; assay type: functional
Mus musculus [25] = experiment: Anticonvulsant activity in mouse CF1 albino assessed as inhibition of minimal electric shock-induced seizure at 100 mg/kg, ip after 0.5 hrs; assay type: functional, organism-based; parameters: dose 100 mg/kg; outline: as §1

| Structure (SMILES) | Activity (Mus musculus [7]) | Activity (Mus musculus [8]) | Activity (Mus musculus [9]) | Activity (Mus musculus [10]) | Activity (Mus musculus [11]) [mg/kg] | Activity (Mus musculus [12]) | other results |
| --- | --- | --- | --- | --- | --- | --- | --- |
| CCCCCCCOc1c(C(=O)N/N=C(\C)c2cccs2)sc(C(=O)N/N=C(\C)c2cccs2)c1OCCCCCCC |  |  |  |  |  |  | Activity (Mus musculus [1]): inactive; Activity (Mus musculus [2]): inactive; Activity (Mus musculus [3]): inactive; Activity (Mus musculus [4]): inactive; Activity (Mus musculus [5]): inactive; Activity (Mus musculus [6]): inactive |
| COc1cc(/C=N/NC(=O)c2sc(C(=O)N/N=C/c3cc(OC)c(OC)c(OC)c3)c3c2OCCO3)cc(OC)c1OC | inactive | inactive | inactive | inactive | 300 | Not Active |  |
| CCCCCCCOc1c(C(=O)N/N=C/c2ccc3c(c2)c2ccccc2n3CC)sc(C(=O)N/N=C/c2ccc3c(c2)c2ccccc2n3CC)c1OCCCCCCC |  |  |  |  |  |  | Activity (Mus musculus [13]): inactive; Activity (Mus musculus [14]): inactive; Activity (Mus musculus [15]): inactive; Activity (Mus musculus [16]): inactive; Activity (Mus musculus [17]): inactive |
| CCCCCCCOc1c(C(=O)N/N=C/c2cc(OC)c(OC)c(OC)c2)sc(C(=O)N/N=C/c2cc(OC)c(OC)c(OC)c2)c1OCCCCCCC |  |  |  |  |  |  | Activity (Mus musculus [18]): inactive |
| CCCOc1c(C(=O)N/N=C/c2ccc([N+](=O)[O-])cc2)sc(C(=O)N/N=C/c2ccc([N+](=O)[O-])cc2)c1OCCC | inactive | inactive | inactive | inactive | 100 | Not Active |  |
| CCCOc1c(C(=O)N/N=C/c2ccccc2OC)sc(C(=O)N/N=C/c2ccccc2OC)c1OCCC | inactive | inactive | inactive | inactive | 100 | Not Active |  |
| O=C(N/N=C/c1ccc([N+](=O)[O-])cc1)c1sc(C(=O)N/N=C/c2ccc([N+](=O)[O-])cc2)c(OCc2ccccc2)c1OCc1ccccc1 | inactive | inactive | inactive | inactive | 100 | Not Active |  |
| CCCOc1c(C(=O)N/N=C2/C(=O)Nc3ccccc32)sc(C(=O)N/N=C2/C(=O)Nc3ccccc32)c1OCCC | inactive |  | inactive | inactive | 100 |  | Activity (Mus musculus [19]): 300 mg/kg; Activity (Mus musculus [20]): 300 mg/kg; Activity (Mus musculus [6]): inactive; Activity (Mus musculus [21]): inactive; Activity (Mus musculus [22]): inactive |
| CCCCCCCOc1c(C(=O)NN)sc(C(=O)NN)c1OCCCCCCC | inactive |  | inactive | inactive |  | Not Active | Activity (Mus musculus [19]): 100 mg/kg; Activity (Mus musculus [23]): Not Active |
| CCCOc1c(C(=O)N/N=C(/C)c2cc(Cl)sc2Cl)sc(C(=O)N/N=C(/C)c2cc(Cl)sc2Cl)c1OCCC | inactive | inactive | inactive |  | 300 | Not Active | Activity (Mus musculus [24]): 300 mg/kg |
| C/C(=N\NC(=O)c1sc(C(=O)N/N=C(\C)c2cccs2)c(OCc2ccccc2)c1OCc1ccccc1)c1cccs1 | inactive |  | inactive | inactive |  | Not Active | Activity (Mus musculus [19]): 300 mg/kg; Activity (Mus musculus [23]): Not Active |
| CCCOc1c(C(=O)N/N=C/c2ccccc2O)sc(C(=O)N/N=C/c2ccccc2O)c1OCCC | inactive | inactive | inactive |  |  | Not Active | Activity (Mus musculus [24]): 300 mg/kg; Activity (Mus musculus [23]): Not Active; Activity (Mus musculus [18]): inactive; Activity (Mus musculus [21]): inactive; Activity (Mus musculus [22]): inactive |
| CCCOc1c(C(=O)NN)sc(C(=O)NN)c1OCCC | inactive | inactive | inactive | inactive | 100 | Not Active |  |
| CCCCCCCOc1c(C(=O)N/N=C2/C(=O)Nc3ccccc32)sc(C(=O)N/N=C2/C(=O)Nc3ccccc32)c1OCCCCCCC |  |  |  |  |  |  | Activity (Mus musculus [18]): inactive; Activity (Mus musculus [6]): inactive |
| CCCOc1c(C(=O)N/N=C/c2ccc(C(=O)O)cc2)sc(C(=O)N/N=C/c2ccc(C(=O)O)cc2)c1OCCC | inactive | inactive | inactive | inactive | 100 | Not Active |  |
| CCCOc1c(C(=O)N/N=C/c2cccnc2N)sc(C(=O)N/N=C/c2cccnc2N)c1OCCC |  |  |  |  |  |  | Activity (Mus musculus [25]): inactive; Activity (Mus musculus [6]): inactive; Activity (Mus musculus [21]): inactive; Activity (Mus musculus [22]): inactive |
| CCCOc1c(C(=O)N/N=C/c2cc([N+](=O)[O-])ccc2Br)sc(C(=O)N/N=C/c2cc([N+](=O)[O-])ccc2Br)c1OCCC | inactive | inactive | inactive | inactive | 300 | Not Active |  |
| CCCOc1c(C(=O)N/N=C(/C)c2ccsc2)sc(C(=O)N/N=C(/C)c2ccsc2)c1OCCC |  |  |  |  |  |  | Activity (Mus musculus [18]): inactive; Activity (Mus musculus [22]): inactive |
| CCCOc1c(C(=O)N/N=C/c2ccc(N(C)C)cc2)sc(C(=O)N/N=C/c2ccc(N(C)C)cc2)c1OCCC | inactive | inactive | inactive | inactive | 100 |  | Activity (Mus musculus [20]): 300 mg/kg |
| CCCOc1c(C(=O)N/N=C(/C)c2ccc(Br)s2)sc(C(=O)N/N=C(/C)c2ccc(Br)s2)c1OCCC |  |  |  |  |  |  | Activity (Mus musculus [25]): inactive |
| CCCOc1c(C(=O)N/N=C(/C)c2ccsc2Br)sc(C(=O)N/N=C(/C)c2ccsc2Br)c1OCCC |  |  |  |  |  |  | Activity (Mus musculus [18]): inactive; Activity (Mus musculus [21]): inactive; Activity (Mus musculus [22]): inactive |

Source: ChEMBL document CHEMBL1155262, “A new class of anticonvulsants possessing 6 Hz activity: 3,4-dialkyloxy thiophene bishydrazones” (Eur J Med Chem, 2009)
